# Test results reported in ChEMBL document CHEMBL5712883, “RNA polymerase II stalling promotes nucleosome occlusion and pTEFb recruitment to drive immortalization by Epstein-Barr virus” (PLoS Pathog, 2011).
# Calls of active or inactive are those of the source. The calls are words filed in the database; no cut-off is given here.
# Columns and labels:
# Format in all cases: cell-based
# [1] = molecular target: T1, CDK9/cyclin T1 (Homo sapiens) (UniProt O60563+P50750); assay: Inhibition of CDK9/Cyclin T1 in human Mutu-3 cells assessed as decrease in Cp-initiated EBNA 2 transcription at 25 to 50 uM incubated for 24 hrs by Q-PCR analysis; conditions: dose 25-50 µM
# How it was run: (§1)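 Mutu III cells seeded at 5×10^5 cells/ml and given DRB or flavopiridol at the stated concentrations, with DMSO as control, for 24 hrs. cDNA was made from 10^5 cells with a cells-to-Ct SYBR kit. Q-PCR used cDNA-specific EBNA 2, EBNA 1 (YUK) or LMP1 primers, with actin as endogenous control, and was analysed by relative quantification (ddCt) against 24 hr control samples.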
# [2] = molecular target: T1, CDK9/cyclin T1 (Homo sapiens); assay: Inhibition of CDK9/Cyclin T1 in human Mutu-3 cells assessed as decrease in Cp-initiated EBNA 1 transcription at 25 to 50 uM incubated for 24 hrs by Q-PCR analysis; conditions: dose 25-50 µM; how it was run: as §1
# [3] = molecular target: T1, CDK9/cyclin T1 (Homo sapiens); assay: Inhibition of CDK9/Cyclin T1 in human Mutu-3 cells assessed as decrease in Cp-initiated LMP1 transcription at 25 to 50 uM incubated for 24 hrs by Q-PCR analysis; conditions: dose 25-50 µM; how it was run: as §1
# [4] = molecular target: T1, CDK9/cyclin T1 (Homo sapiens); assay: Inhibition of CDK9/Cyclin T1 in human Mutu-3 cells assessed as reduction in RNA pol II C-terminal domain phosphorylation on serine 5 at -208 distal EBV genome region at 500 nM incubated for 2 hrs by CHIP assay
# [5] = molecular target: T1, CDK9/cyclin T1 (Homo sapiens); assay: Inhibition of CDK9/Cyclin T1 in human Mutu-3 cells assessed as reduction in RNA pol II C-terminal domain phosphorylation on serine 5 at +48 distal EBV genome region at 500 nM incubated for 2 hrs by CHIP assay
# [6] = molecular target: T1, CDK9/cyclin T1 (Homo sapiens); assay: Inhibition of CDK9/Cyclin T1 in human Mutu-3 cells assessed as reduction in RNA pol II C-terminal domain phosphorylation on serine 5 at +295 distal EBV genome region at 500 nM incubated for 2 hrs by CHIP assay
# [7] = molecular target: T1, CDK9/cyclin T1 (Homo sapiens); assay: Inhibition of CDK9/Cyclin T1 in human Mutu-3 cells assessed as reduction in RNA pol II C-terminal domain phosphorylation on serine 5 at W repeat EBV genome region at 500 nM incubated for 2 hrs by CHIP assay
# [8] = molecular target: T1, CDK9/cyclin T1 (Homo sapiens); assay: Inhibition of CDK9/Cyclin T1 in human Mutu-3 cells assessed as reduction in RNA pol II C-terminal domain phosphorylation on serine 5 at +30896 distal EBV genome region at 500 nM incubated for 2 hrs by CHIP assay
# [9] = molecular target: T1, CDK9/cyclin T1 (Homo sapiens); assay: Inhibition of CDK9/Cyclin T1 in human Mutu-3 cells assessed as reduction in RNA pol II C-terminal domain phosphorylation on serine 5 at +38667 distal EBV genome region at 500 nM incubated for 2 hrs by CHIP assay
# [10] = molecular target: T1, CDK9/cyclin T1 (Homo sapiens); assay: Inhibition of CDK9/Cyclin T1 in human Mutu-3 cells assessed as reduction in RNA pol II C-terminal domain phosphorylation on serine 5 at +38828 distal EBV genome region at 500 nM incubated for 2 hrs by CHIP assay
# [11] = molecular target: T1, CDK9/cyclin T1 (Homo sapiens); assay: Inhibition of CDK9/Cyclin T1 in human B cell transfected with EBV assessed as reduction in RNA pol II C-terminal domain phosphorylation on serine 5 at -208 distal EBV genome region at 500 nM incubated for 2 hrs in presence of beta-estradiol by CHIP assay
# [12] = molecular target: T1, CDK9/cyclin T1 (Homo sapiens); assay: Inhibition of CDK9/Cyclin T1 in human B cell transfected with EBV assessed as reduction in RNA pol II C-terminal domain phosphorylation on serine 5 at +48 distal EBV genome region at 500 nM incubated for 2 hrs in presence of beta-estradiol by CHIP assay
# [13] = molecular target: T1, CDK9/cyclin T1 (Homo sapiens); assay: Inhibition of CDK9/Cyclin T1 in human B cell transfected with EBV assessed as reduction in RNA pol II C-terminal domain phosphorylation on serine 5 at +295 distal EBV genome region at 500 nM incubated for 2 hrs in presence of beta-estradiol by CHIP assay
# [14] = molecular target: T1, CDK9/cyclin T1 (Homo sapiens); assay: Inhibition of CDK9/Cyclin T1 in human B cell transfected with EBV assessed as reduction in RNA pol II C-terminal domain phosphorylation on serine 5 at +30896 distal EBV genome region at 500 nM incubated for 2 hrs in presence of beta-estradiol by CHIP assay
# [15] = molecular target: T1, CDK9/cyclin T1 (Homo sapiens); assay: Inhibition of CDK9/Cyclin T1 in human B cell transfected with EBV assessed as reduction in RNA pol II C-terminal domain phosphorylation on serine 5 at +40493 distal EBV genome region at 500 nM incubated for 2 hrs in presence of beta-estradiol by CHIP assay
# [16] = molecular target: T1, CDK9/cyclin T1 (Homo sapiens); assay: Inhibition of CDK9/Cyclin T1 in human B cell transfected with EBV assessed as reduction in RNA pol II C-terminal domain phosphorylation on serine 5 at +50024 distal EBV genome region at 500 nM incubated for 2 hrs in presence of beta-estradiol by CHIP assay
# [17] = molecular target: T1, CDK9/cyclin T1 (Homo sapiens); assay: Inhibition of CDK9/Cyclin T1 in human B cell transfected with EBV assessed as reduction in RNA pol II C-terminal domain phosphorylation on serine 5 at +59014 distal EBV genome region at 500 nM incubated for 2 hrs in presence of beta-estradiol by CHIP assay
# [18] = molecular target: T1, CDK9/cyclin T1 (Homo sapiens); assay: Inhibition of CDK9/Cyclin T1 in human B cell transfected with EBV assessed as reduction in RNA pol II C-terminal domain phosphorylation on serine 5 at +75615 distal EBV genome region at 500 nM incubated for 2 hrs in presence of beta-estradiol by CHIP assay
# [19] = molecular target: T1, CDK9/cyclin T1 (Homo sapiens); assay: Inhibition of CDK9/Cyclin T1 in human Mutu-3 cells assessed as effect on cp-pre-initiation complex assembly at -208 distal EBV genome region at 500 nM incubated for 2 hrs by CHIP assay
# [20] = molecular target: T1, CDK9/cyclin T1 (Homo sapiens); assay: Inhibition of CDK9/Cyclin T1 in human Mutu-3 cells assessed as effect on cp-pre-initiation complex assembly at +48 distal EBV genome region at 500 nM incubated for 2 hrs by CHIP assay
# [21] = molecular target: T1, CDK9/cyclin T1 (Homo sapiens); assay: Inhibition of CDK9/Cyclin T1 in human Mutu-3 cells assessed as effect on cp-pre-initiation complex assembly at +295 distal EBV genome region at 500 nM incubated for 2 hrs by CHIP assay
# [22] = molecular target: T1, CDK9/cyclin T1 (Homo sapiens); assay: Inhibition of CDK9/Cyclin T1 in human Mutu-3 cells assessed as effect on cp-pre-initiation complex assembly at +30896 distal EBV genome region at 500 nM incubated for 2 hrs by CHIP assay
# [23] = molecular target: T1, CDK9/cyclin T1 (Homo sapiens); assay: Inhibition of CDK9/Cyclin T1 in human Mutu-3 cells assessed as effect on cp-pre-initiation complex assembly at +38667 distal EBV genome region at 500 nM incubated for 2 hrs by CHIP assay
# [24] = molecular target: T1, CDK9/cyclin T1 (Homo sapiens); assay: Inhibition of CDK9/Cyclin T1 in human Mutu-3 cells assessed as effect on cp-pre-initiation complex assembly at +38828 distal EBV genome region at 500 nM incubated for 2 hrs by CHIP assay
# [25] = molecular target: T1, CDK9/cyclin T1 (Homo sapiens); assay: Inhibition of CDK9/Cyclin T1 in human HeLa cells stably transfected Flag-tagged CDK9 assessed as increase in fold change pTEFb/Brd4 complex at 1 mM by western analysis
# [26] = molecular target: T1, CDK9/cyclin T1 (Homo sapiens); assay: Inhibition of CDK9/Cyclin T1 in human Mutu-3 cells assessed as increase in fold change pTEFb/Brd4 complex
# [27] = molecular target: T1, CDK9/cyclin T1 (Homo sapiens); assay: Inhibition of CDK9/Cyclin T1 in human Mutu-3 cells assessed as reduction in BRD4 at -317 distal EBV genome region at 500 nM incubated for 2 hrs by CHIP assay
# [28] = molecular target: T1, CDK9/cyclin T1 (Homo sapiens); assay: Inhibition of CDK9/Cyclin T1 in human Mutu-3 cells assessed as reduction in BRD4 at +34 distal EBV genome region at 500 nM incubated for 2 hrs by CHIP assay
# [29] = molecular target: T1, CDK9/cyclin T1 (Homo sapiens); assay: Inhibition of CDK9/Cyclin T1 in human Mutu-3 cells assessed as reduction in BRD4 at +574 distal EBV genome region at 500 nM incubated for 2 hrs by CHIP assay
# [30] = molecular target: T1, CDK9/cyclin T1 (Homo sapiens); assay: Inhibition of CDK9/Cyclin T1 in human Mutu-3 cells assessed as reduction in BRD4 at +1564 distal EBV genome region at 500 nM incubated for 2 hrs by CHIP assay
# [31] = molecular target: T1, CDK9/cyclin T1 (Homo sapiens); assay: Inhibition of CDK9/Cyclin T1 in human Mutu-3 cells assessed as reduction in BRD4 at +2238 distal EBV genome region at 500 nM incubated for 2 hrs by CHIP assay
# [32] = molecular target: T1, CDK9/cyclin T1 (Homo sapiens); assay: Inhibition of CDK9/Cyclin T1 in human Mutu-3 cells assessed as reduction in H3 histone acetylation at -317 distal EBV genome region at 500 nM incubated for 2 hrs by CHIP assay
# [33] = molecular target: T1, CDK9/cyclin T1 (Homo sapiens); assay: Inhibition of CDK9/Cyclin T1 in human Mutu-3 cells assessed as reduction in H3 histone acetylation at +34 distal EBV genome region at 500 nM incubated for 2 hrs by CHIP assay
# [34] = molecular target: T1, CDK9/cyclin T1 (Homo sapiens); assay: Inhibition of CDK9/Cyclin T1 in human Mutu-3 cells assessed as reduction in H3 histone acetylation at +574 distal EBV genome region at 500 nM incubated for 2 hrs by CHIP assay
# [35] = molecular target: T1, CDK9/cyclin T1 (Homo sapiens); assay: Inhibition of CDK9/Cyclin T1 in human Mutu-3 cells assessed as reduction in H3 histone acetylation at +1564 distal EBV genome region at 500 nM incubated for 2 hrs by CHIP assay
# [36] = molecular target: T1, CDK9/cyclin T1 (Homo sapiens); assay: Inhibition of CDK9/Cyclin T1 in human Mutu-3 cells assessed as reduction in H3 histone acetylation at +2238 distal EBV genome region at 500 nM incubated for 2 hrs by CHIP assay
# [37] = molecular target: T1, CDK9/cyclin T1 (Homo sapiens); assay: Inhibition of CDK9/Cyclin T1 in human Mutu-3 cells assessed as reduction in H4 histone acetylation at -317 distal EBV genome region at 500 nM incubated for 2 hrs by CHIP assay
# [38] = molecular target: T1, CDK9/cyclin T1 (Homo sapiens); assay: Inhibition of CDK9/Cyclin T1 in human Mutu-3 cells assessed as reduction in H4 histone acetylation at +34 distal EBV genome region at 500 nM incubated for 2 hrs by CHIP assay
# [39] = molecular target: T1, CDK9/cyclin T1 (Homo sapiens); assay: Inhibition of CDK9/Cyclin T1 in human Mutu-3 cells assessed as reduction in H4 histone acetylation at +574 distal EBV genome region at 500 nM incubated for 2 hrs by CHIP assay
# [40] = molecular target: T1, CDK9/cyclin T1 (Homo sapiens); assay: Inhibition of CDK9/Cyclin T1 in human Mutu-3 cells assessed as reduction in H4 histone acetylation at +1564 distal EBV genome region at 500 nM incubated for 2 hrs by CHIP assay
# [41] = molecular target: T1, CDK9/cyclin T1 (Homo sapiens); assay: Inhibition of CDK9/Cyclin T1 in human Mutu-3 cells assessed as reduction in H4 histone acetylation at +2238 distal EBV genome region at 500 nM incubated for 2 hrs by CHIP assay
structure (smiles),measurement,setting,value
OC[C@H]1O[C@@H](n2cnc3cc(Cl)c(Cl)cc32)[C@H](O)[C@@H]1O,inhibition,[1],Active
same,inhibition,[2],Active
same,inhibition,[3],inactive
same,inhibition,[4],Active
same,inhibition,[5],Active
same,inhibition,[6],Active
same,inhibition,[7],Active
same,inhibition,[8],Active
same,inhibition,[9],Active
same,inhibition,[10],Active
same,inhibition,[11],Active
same,inhibition,[12],Active
same,inhibition,[13],Active
same,inhibition,[14],Active
same,inhibition,[15],Active
same,inhibition,[16],Active
same,inhibition,[17],Active
same,inhibition,[18],Active
same,inhibition,[19],inactive
same,inhibition,[20],inactive
same,inhibition,[21],inactive
same,inhibition,[22],inactive
same,inhibition,[23],inactive
same,inhibition,[24],inactive
same,fold change (FC),[25],2
same,fold change (FC),[26],2
same,inhibition,[27],Active
same,inhibition,[28],Active
same,inhibition,[29],Active
same,inhibition,[30],Active
same,inhibition,[31],Active
same,inhibition,[32],Active
same,inhibition,[33],Active
same,inhibition,[34],Active
same,inhibition,[35],Active
same,inhibition,[36],Active
same,inhibition,[37],Active
same,inhibition,[38],Active
same,inhibition,[39],Active
same,inhibition,[40],Active
same,inhibition,[41],Active
